# This is a sample that favours compounds with a hit; in the whole collection about 3% have one here.
# MEKK2wt PB1 HTS = raises or lowers MEK5 binding to wildtype human MEKK2 PB1 domain. bead flow cytometry, Alexa488-MEK5 binding to MEKK2 WT; actives lie on both sides. binding response (% of control), % at 10 µM. 290,000 compounds, 1.1% hits; in the data active = binding response below about 67% or above about 130%
# MEKK2mut PB1 HTS = signal of MEK5 binding to mutant human MEKK2 PB1 domain | percent response, % at 10 µM | 290,000 compounds, 0.35% hits | bead flow cytometry, Alexa488-MEK5 binding to MEKK2 mutant; in the data active = percent response above about 24%, passing the limit was not always enough
# UBC13 polyUb = human UBC13 polyubiquitination inhibition. inhibition, % at 20 µM. 330,000 compounds, 0.47% hits. UBC13 polyubiquitin chain formation, TR-FRET; in the data active = inhibition above about 45%, passing the limit was not always enough
# MEKK3 PB1 HTS = modulators (inhibitors or enhancers) of MEK5 binding to human MEKK3 PB1 domain | bead-based flow cytometry, Alexa488-MEK5 binding to MEKK3; actives lie on both sides; 0 = blocked by unlabeled MEK5, 100 = vehicle | Q99759 | binding response (% of control), % at 10 µM | 290,000 compounds, 1.4% hits;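 active = binding response more than 3 SD above or below the average of its plate-row segment, actives on both sides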;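 note: Alexa488 bead fluorescence after subtracting the streptavidin-only scavenger bead signal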
# Apaf1 inhib = human Apaf-1 inhibition. O14727. 330,000 compounds, 0.71% hits. inhibition, % at 20 µM. reconstituted apoptosome caspase-3 activity, DEVD-Rh110 fluorescence; active = inhibition of at least 40% at 20 µM;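 note: plate controls were DMSO wells for no effect and DEVD-CHO caspase inhibitor wells for full effect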
#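 Assay system: Apoptosome proteins | Medium: pH 7.5 Hepes buffer with CHAPS, BSA, DTT | Also added: Cytochrome c and DEVD-Rh110 substrate | Times: 30 min plus 50 min, RT | Detection: Rhodamine 110 fluorescence at Ex 480/Em 540 nm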
# UCH37 DUB inh = blocks the human deubiquitinase UCH37 | Q9Y5K5 | purified proteasome/UCH37, Ub-AMC cleavage fluorescence | inhibition, % (concentration not given with the values) | 330,000 compounds, 0.33% hits | AID 588478;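 active = mean inhibition over replicate wells above about 20%, limit read from the data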;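 note: 0% = compound-free wells with enzyme and 100% = wells lacking proteasome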
#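 Assay system: Proteasome-bound UCH37. Buffer or medium: pH 7.4 Tris-HCl (50 mM) with ovalbumin, ATP-MgCl2, DTT. Incubation: 30 min preincubation with enzyme, 25 min cleavage at room temperature. Measured by: fluorescence, ex 355 nm, em 460 nm. Read-out basis: percent inhibition. Control set: wells without proteasome as full block, compound-free enzyme plus substrate as uninhibited.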
# Casp3 counter = counter-screen for UBC13 inhibitors: human caspase-3 inhibition; shares compounds with UBC13 polyUb; Recombinant caspase-3, Caspase-Glo 3/7 luminescence, 60 min; inhibition, % at 20 µM; 1,400 compounds, 4% hits; AID 488856;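 active = mean inhibition across replicates above about 26%, limit read from the data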;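 note: plate controls were DMSO with caspase-3 for no effect and DMSO wells lacking enzyme for full effect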
# UBC13 confirm = human UBC13 polyubiquitin inhibition, confirmed; UBC13 polyubiquitination, TR-FRET, biochemical; inhibition, % at 10 µM; 1,400 compounds, 68% hits; shares compounds with UBC13 polyUb; in the data active = inhibition above about 45%
# Numbers without * were called inactive; i = inactive; . = no result given.
SMILES,MEKK2wt PB1 HTS,MEKK2mut PB1 HTS,UBC13 polyUb,MEKK3 PB1 HTS,Apaf1 inhib,UCH37 DUB inh,Casp3 counter,UBC13 confirm
COc1ccc2c(C(=O)CN3CCSCC3)c[nH]c2c1,94,-4,5,90,-11,2,.,.
Cc1ccc(CNc2nc(N)c([N+](=O)[O-])c(NCc3ccccc3)n2)cc1,96,-1,-2,97,-5,6,.,.
COc1ccc(CCNC(=O)c2cc(-c3cc(C)c(C)cc3O)n[nH]2)cc1OC,100,0,0,103,-2,4,.,.
CCOC(=O)CSc1nc2ccccc2c(=O)n1NC(=O)c1ccccc1,98,-3,48*,99,0,4,6,39
CCOC(=O)CCCSc1nnc(CCCCCN2C(=O)c3cccc4cccc(c34)C2=O)o1,121,9,53*,108,29,-28,-2,42
O=C(c1ccc(F)cc1)c1cnc(Nc2ccccc2)s1,98,-1,-6,105,8,-9,.,.
O=C(O)CC(CC(=O)Nc1ccc(C(=O)O)cc1)c1ccccc1 (stereo not given),96,-5,-9,97,-3,6,.,.
COc1ccc(COCC(O)CN2CCC(CN3C(=O)c4cccc5cccc(c45)C3=O)CC2)cc1OC (stereo not given),111,5,73*,106,2,-72,-4,65*
Cc1ccc(OCCCC(=O)NNC(=O)c2ccccn2)cc1,.,.,56*,.,1,5,0,43
Cc1ccc(-n2nc3c4c(cccc4c2=O)-c2ccccc2-3)cc1,102,3,46*,108,16,-54,8,39
O=C(CSc1n[nH]c(=O)[nH]c1=O)c1cccc([N+](=O)[O-])c1,99,-2,3,103,-10,2,.,.
CC(C)NC(=S)N=Nc1c(O)[nH]c2ccc(C(C)C)cc12,107,8,65*,103,19,4,0,74*
O=C(CCCCCN1C(=O)c2ccccc2C1=O)Nc1ccc(S(=O)(=O)N2CCCCC2)cc1,90,-5,100*,94,-32,1,6,112*
CCCCn1c(-c2cccs2)nc2nc3ccccc3nc21,92,-1,56*,101,19,i,-1,45*
COc1ccccc1-c1nnc(C2CCN(S(=O)(=O)c3ccc([N+](=O)[O-])cc3)CC2)o1,95,-1,-10,102,16,1,.,.
CC1CCN(CCNC(=O)c2ccc3c(=O)n(Cc4ccc(Cl)cc4)c(=S)[nH]c3c2)CC1,175*,39*,45*,101,36,3,-3,61*
COc1ccccc1NC(=O)COC(=O)C12CC3CC(CC(Br)(C3)C1)C2,.,.,50*,.,12,3,-3,44
CC(=O)NC1CC2CCCC(C1)N2Cc1ccc(C)cc1 (stereo not given),111,14,2,103,-2,2,.,.
O=C(NCCCN1CCN(c2ccc(F)cc2)CC1)C1CCCN(c2ncnc3c2nc2n3CCCCC2)C1 (stereo not given),118,9,83*,100,9,5,1,107*
NC(N)=NN=Cc1ccccc1Cl,.,.,.,.,.,9,.,.
COc1cccc(N2C(=O)/C(=C\c3cccs3)NC2=S)c1,92,-3,-10,102,0,5,.,.
CCN(Cc1ccncc1)C(=O)c1ccc(C)o1,102,2,-4,95,-1,-1,.,.
O=C(/C=C/c1ccc(-c2ccccc2[N+](=O)[O-])o1)c1ccc(F)cc1,87,-10,-22,88,27,10,.,.
CCN1CCN(CCNC(=O)c2ccc3nc(-c4cccc(C)c4)c(-c4cccc(C)c4)nc3c2)CC1,151*,25*,54*,104,47*,-406,-2,84*

# Bioassay records deposited in PubChem by several laboratories.
